Results from ChEMBL document CHEMBL1124110, “Synthesis and pharmacological evaluation of 5,6-exo-epoxy-7-oxabicyclo[2.2.1]heptane derivatives” (J Med Chem, 1988).

Columns and labels:
Assay type in all cases: functional
Homo sapiens = organism: Homo sapiens; assay: Inhibition of platelet aggregation induced by arachidonic acid(AA) in human platelet-rich plasma; settings: read-out: I50
Outline: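 Human platelet-rich plasma; aggregation triggered by arachidonic acid. Potency is expressed as the I50 (concentration giving 50% inhibition), reported as mean ± SEM or as mean ± range when n = 2.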

Cavia porcellus [1] = assay: Percent inhibition of increase in pulmonary resistance was measured on arachidonic acid induced bronchoconstriction in the anesthetized guinea pig after 10 min
Outline: (§1)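 Anesthetized guinea pigs received the test agent at 1 mg/kg iv. Arachidonic acid (0.5 mg/kg iv) injections were given as challenge. Rises in pulmonary resistance were recorded, and percent inhibition was scored at 3, 10 and 30 min. Values are mean ± SEM, n = 3–5 animals.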

Cavia porcellus [2] = assay: Percent inhibition of increase in pulmonary resistance was measured on arachidonic acid induced bronchoconstriction in the anesthetized guinea pig after 3 min; outline: as §1
Cavia porcellus [3] = assay: Percent inhibition of increase in pulmonary resistance was measured on arachidonic acid induced bronchoconstriction in the anesthetized guinea pig after 30 min; outline: as §1

SMILES | IC50 (Homo sapiens) [µM] | Inhibition (Cavia porcellus [1]) [%] | Inhibition (Cavia porcellus [2]) [%] | Inhibition (Cavia porcellus [3]) [%]
O=C(O)CCC/C=C\CC1C(/C=C/[C@H](O)C2CCCCC2)C2OC1C1OC21 (some centres not stated) | 17 |  |  | 
O=C(O)COc1ccc(CCNS(=O)(=O)c2ccccc2)cc1 [SULOTROBAN] | 38.5 | 82 | 89 | 40
COc1ccc2c(c1)c(CC(=O)O)c(C)n2C(=O)c1ccc(Cl)cc1 [INDOMETHACIN] | 6 |  |  | 
O=C(O)CCC/C=C\CC1C(/C=C/[C@@H](O)CCc2ccc(O)cc2)C2OC1C1OC21 (some centres not stated) | 0.27 | 83 | 90 | 46
CC1([C@H](O)/C=C/C2C(C/C=C\CCCC(=O)O)C3OC2C2OC32)CCCCC1 (some centres not stated) | 0.53 | 67 | 85 | 22
O=C(O)CCC/C=C\CC1C(/C=C/[C@@H](O)CCc2ccccc2)C2OC1C1OC21 (some centres not stated) | 1.6 |  |  | 

More lines, main results first:

IC50 (Homo sapiens) [µM] | SMILES | Inhibition (Cavia porcellus [1]) [%] | Inhibition (Cavia porcellus [2]) [%] | Inhibition (Cavia porcellus [3]) [%]
5.2 | O=C(O)CCC/C=C\CC1C(/C=C/[C@@H](O)C2CCCCC2)C2OC1C1OC21 (some centres not stated) |  |  | 
2.2 | CCCCC(C)(C)[C@H](O)/C=C/C1C(C/C=C\CCCC(=O)O)C2OC1C1OC21 (some centres not stated) |  |  | 
15.3 | CCCCC[C@H](O)/C=C/C1C(C/C=C\CCCC(=O)O)C2OC1C1OC21 (some centres not stated) |  |  | 
0.02 | O=C(O)CCC/C=C\C[C@@H]1[C@H](CNNC(=O)Nc2ccccc2)[C@H]2CC[C@H]1O2 | 98 | 97 | 96
